Test results: ChEMBL document CHEMBL4732199, “Potent and orally bioavailable CDK8 inhibitors: Design, synthesis, structure-activity relationship analysis and biological evaluation” (Eur J Med Chem, 2021)

Experiments:
Kasumi 1 = experiment: Growth inhibition human Kasumi-1 cells after 72 hrs by resazurin or MTT assay; assay type: functional
Procedure, shortened: (§1)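 Tumour cell lines kept in RPMI-1640, DMEM or MEM with 10% FBS at 37 °C, 5% CO2, mycoplasma-free. Exposure lasted 72 h. Viability was read by MTT for adherent solid-tumour lines and by resazurin for suspension leukaemia lines. GI50 came from nonlinear regression, given as mean ± standard deviation of at least two replicates unless stated otherwise.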

HT-29 = experiment: Growth inhibition human HT-29 cells after 72 hrs by resazurin or MTT assay; assay type: functional; procedure, shortened: as §1
[1] = Toxicity in BALB/c mouse assessed as infiltration of inflammatory cells at 70 mg/kg, po administered once daily for 7 days and measured on day 15; assay type: organism-based; details: in vivo, 168 h, time 7 day
T47D = experiment: Growth inhibition human T47D cells after 72 hrs by resazurin or MTT assay; assay type: functional; procedure, shortened: as §1
[2] = Toxicity in BALB/c mouse assessed as interstitial pneumonitis in lung at 70 mg/kg, po administered once daily for 7 days and measured on day 15; assay type: organism-based; details: in vivo, 168 h, time 7 day
HL-60 = experiment: Growth inhibition human HL-60 cells after 72 hrs by resazurin or MTT assay; assay type: functional; procedure, shortened: as §1
MDA-MB-231 = experiment: Growth inhibition human MDA-MB-231 cells after 72 hrs by resazurin or MTT assay; assay type: functional; procedure, shortened: as §1
[3] = Cmax in Sprague-Dawley rat at 5 mg/kg, iv measured up to 24 hrs by LC-MS/MS analysis; assay type: ADME, organism-based; design: route intravenous, dose 5 mg/kg, time <=24; details: in vivo
[4] = Toxicity in BALB/c mouse assessed as pathological alterations in lung at 70 mg/kg, po administered once daily for 7 days and measured on day 15; assay type: organism-based; details: in vivo, 168 h, time 7 day
KG-1a = experiment: Growth inhibition human KG-1a cells after 72 hrs by resazurin or MTT assay; assay type: functional; procedure, shortened: as §1
A2780 = experiment: Growth inhibition human A2780 cells after 72 hrs by resazurin or MTT assay; assay type: functional; procedure, shortened: as §1
[5] = Toxicity in BALB/c mouse assessed as neutrophils at 70 mg/kg, po administered once daily for 7 days and measured on day 15 by flow cytometric analysis; assay type: organism-based; details: in vivo, 168 h, time 7 day
MV4-11 = experiment: Growth inhibition of human MV4-11 cells after 72 hrs by resazurin staining based assay; assay type: functional
Procedure, shortened: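 MV4-11 leukaemia cells grown in medium with 10% FBS at 37 °C, 5% CO2. Growth was read by a 72-h resazurin viability assay. GI50 was obtained by nonlinear regression and reported as mean ± standard deviation of at least two replicates.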

THP-1 = experiment: Growth inhibition human THP1 cells after 72 hrs by resazurin or MTT assay; assay type: functional; procedure, shortened: as §1
MCF7 = experiment: Growth inhibition human MCF7 cells after 72 hrs by resazurin or MTT assay; assay type: functional; procedure, shortened: as §1
[6] = Toxicity in BALB/c mouse assessed as destruction of vessel walls at 70 mg/kg, po administered once daily for 7 days and measured on day 15; assay type: organism-based; details: in vivo, 168 h, time 7 day
NB-4 = experiment: Growth inhibition human NB4 cells after 72 hrs by resazurin or MTT assay; assay type: functional; procedure, shortened: as §1
[7] = Cmax in Sprague-Dawley rat at 20 mg/kg, po measured up to 24 hrs by LC-MS/MS analysis; assay type: ADME, organism-based; design: route oral, dose 20 mg/kg, time <=24; details: in vivo
[8] = target: Protein kinase C theta type (Homo sapiens, UniProt Q04759); experiment: Inhibition of human full length PKCtheta using histone H1 as substrate incubated for 40 mins in presence of [gamma-33P]-ATP by scintillation counting method
Sequence of Protein kinase C theta type (Q04759 whole entry): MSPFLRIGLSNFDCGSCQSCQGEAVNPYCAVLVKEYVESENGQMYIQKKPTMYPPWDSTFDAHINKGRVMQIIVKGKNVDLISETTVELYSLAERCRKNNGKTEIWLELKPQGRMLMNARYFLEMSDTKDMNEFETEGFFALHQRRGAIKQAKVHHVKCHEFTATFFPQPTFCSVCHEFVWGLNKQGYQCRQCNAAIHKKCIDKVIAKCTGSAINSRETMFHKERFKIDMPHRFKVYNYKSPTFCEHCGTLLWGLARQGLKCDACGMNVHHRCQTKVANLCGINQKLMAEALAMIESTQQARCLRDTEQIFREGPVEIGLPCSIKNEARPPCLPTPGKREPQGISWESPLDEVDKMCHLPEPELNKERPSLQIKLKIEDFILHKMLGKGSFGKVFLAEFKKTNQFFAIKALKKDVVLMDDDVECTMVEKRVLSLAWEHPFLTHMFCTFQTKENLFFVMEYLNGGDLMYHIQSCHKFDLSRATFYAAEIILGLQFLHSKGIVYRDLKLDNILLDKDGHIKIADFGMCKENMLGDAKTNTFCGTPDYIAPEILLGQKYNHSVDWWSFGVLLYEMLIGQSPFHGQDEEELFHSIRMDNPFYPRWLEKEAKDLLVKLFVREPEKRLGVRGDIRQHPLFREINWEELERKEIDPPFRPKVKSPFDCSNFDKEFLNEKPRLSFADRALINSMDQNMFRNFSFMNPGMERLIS
Procedure, shortened: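 IC50 measured in a contracted radiometric kinase assay with ATP at the experimentally determined Km(ATP) of each kinase. Apparent Ki was derived by Cheng-Prusoff: Ki = IC50/(1+[ATP]/Km(ATP)).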

[9] = AUC in Sprague-Dawley rat at 5 mg/kg, iv measured up to 24 hrs by LC-MS/MS analysis; assay type: ADME, organism-based; design: route intravenous, dose 5 mg/kg, time <=24; details: in vivo
[10] = Toxicity in BALB/c mouse assessed as pathological alterations in left femora at 70 mg/kg, po administered once daily for 7 days and measured on day 15; assay type: organism-based; details: in vivo, 168 h, time 7 day
PANC-1 = experiment: Growth inhibition human PANC-1 cells after 72 hrs by resazurin or MTT assay; assay type: functional; procedure, shortened: as §1
[11] = Toxicity in BALB/c mouse assessed as increase in dead splenocytes at 70 mg/kg, po administered once daily for 7 days and measured on day 15 by flow cytometric analysis; assay type: organism-based; details: in vivo, 168 h, time 7 day
[12] = Toxicity in BALB/c mouse assessed as B cells at 70 mg/kg, po administered once daily for 7 days and measured on day 15 by flow cytometric analysis; assay type: organism-based; details: in vivo, 168 h, time 7 day
[13] = Volume of distribution at steady state in Sprague-Dawley rat at 5 mg/kg, iv measured up to 24 hrs by LC-MS/MS analysis; assay type: ADME, organism-based; details: in vivo, read-out: Vdss
[14] = Toxicity in BALB/c mouse assessed as increase in number of alveolar macrophages at 70 mg/kg, po administered once daily for 7 days and measured on day 15; assay type: organism-based; details: in vivo, 168 h, time 7 day
[15] = Toxicity in BALB/c mouse assessed as granulocytes at 70 mg/kg, po administered once daily for 7 days and measured on day 15 by flow cytometric analysis; assay type: organism-based; details: in vivo, 168 h, time 7 day
[16] = Effect on total STAT1 level in human MV4-11 cells at 1 to 5 times of GI50 concentration after 2 hrs by Western blot analysis; assay type: ADME, cell-based; details: mv4-11, 2 h
[17] = Tmax in Sprague-Dawley rat at 20 mg/kg, po measured up to 24 hrs by LC-MS/MS analysis; assay type: ADME, organism-based; details: in vivo
[18] = Toxicity in BALB/c mouse assessed as vasculitis in blood vessels at 70 mg/kg, po administered once daily for 7 days and measured on day 15; assay type: organism-based; details: in vivo, 168 h, time 7 day
[19] = AUC in Sprague-Dawley rat at 20 mg/kg, po measured up to 24 hrs by LC-MS/MS analysis; assay type: ADME, organism-based; design: route oral, dose 20 mg/kg, time <=24; details: in vivo
[20] = target: Glycogen synthase kinase-3 beta (Homo sapiens, UniProt P49841); experiment: Inhibition of human GSKbeta H350L mutant (2 to 3nd residues) using YRRAAVPPSPSLSRHSSPHQS(p) EDEEE as substrate incubated for 40 mins in presence of [gamma-33P]-ATP by scintillation counting method
Sequence of Glycogen synthase kinase-3 beta (P49841 whole entry): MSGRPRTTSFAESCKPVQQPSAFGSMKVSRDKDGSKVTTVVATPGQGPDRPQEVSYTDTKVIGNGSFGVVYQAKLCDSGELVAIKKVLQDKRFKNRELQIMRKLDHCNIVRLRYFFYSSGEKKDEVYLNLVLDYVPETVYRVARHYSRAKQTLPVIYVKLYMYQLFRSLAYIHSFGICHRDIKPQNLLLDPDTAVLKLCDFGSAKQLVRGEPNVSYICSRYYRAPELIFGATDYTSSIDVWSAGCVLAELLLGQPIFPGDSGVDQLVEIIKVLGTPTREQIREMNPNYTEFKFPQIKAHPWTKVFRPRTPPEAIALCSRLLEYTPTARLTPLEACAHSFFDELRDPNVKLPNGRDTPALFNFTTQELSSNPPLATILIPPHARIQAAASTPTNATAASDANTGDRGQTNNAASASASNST
Procedure, shortened: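 Outsourced radioisotope (HotSpot) kinase assay run by a contract lab, with ATP at the kinase's Km(ATP). The IC50 was converted to an apparent Ki by the Cheng-Prusoff equation, Ki = IC50/(1+[ATP]/Km(ATP)), using the experimentally determined Km(ATP).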

[21] = Half life in Sprague-Dawley rat at 20 mg/kg, po measured up to 24 hrs by LC-MS/MS analysis; assay type: ADME, organism-based; details: in vivo
KG-1 = experiment: Growth inhibition human KG-1 cells after 72 hrs by resazurin or MTT assay; assay type: functional; procedure, shortened: as §1
[22] = Growth inhibition human WI38 cells after 72 hrs by resazurin or MTT assay; assay type: cell-based; details: WI-38 cells
[23] = Toxicity in BALB/c mouse assessed as dendritic cells at 70 mg/kg, po administered once daily for 7 days and measured on day 15 by flow cytometric analysis; assay type: organism-based; details: in vivo, 168 h, time 7 day
U-937 = experiment: Growth inhibition human U-937 cells after 72 hrs by resazurin or MTT assay; assay type: functional; procedure, shortened: as §1
[24] = Half life in Sprague-Dawley rat at 5 mg/kg, iv measured up to 24 hrs by LC-MS/MS analysis; assay type: ADME, organism-based; details: in vivo
COLO 205 = experiment: Growth inhibition human COLO 205 cells after 72 hrs by resazurin or MTT assay; assay type: functional; procedure, shortened: as §1

Structure (SMILES) | GI50 (Kasumi 1) | GI50 (HT-29) | Activity [1] | GI50 (T47D) | Activity [2] | GI50 (HL-60) | GI50 (MDA-MB-231) | Cmax [3] | Activity [4] | GI50 (KG-1a) | GI50 (A2780) | Activity [5] | GI50 (MV4-11) | GI50 (THP-1) | GI50 (MCF7) | Activity [6] | GI50 (NB-4) | Cmax [7] | Ki [8] | AUC at 24 h [9] | further results
Cn1cc(-c2ccc(-c3cncc(Cl)c3N3CCC4(CCNC4=O)CC3)cc2)cn1 | 37 µM | 48.6 µM | Toxic | 15.1 µM | Toxic | > 50 µM | 29.9 µM | 10.6 µM | Toxic | 32.71 µM | 35.9 µM | Non-Toxic | 0.03 µM | > 50 µM | > 50 µM | Toxic | > 50 µM | 4.06 µM | 0.061 µM | 10.5 µM·h | Activity [10]: Toxic; GI50 (PANC-1): 0.55 µM; Activity [11]: Non-Toxic; Activity [12]: Non-Toxic; Vd [13]: 1.38 L/kg; Activity [14]: Toxic; Activity [15]: Non-Toxic; Activity [16]: Non-Toxic; Tmax [17]: 1.33 h; Activity [18]: Toxic; AUC at 24 h [19]: 17.5 µM·h; Ki [20]: 0.345 µM; half-life [21]: 4.24 h; GI50 (KG-1): 19.98 µM; GI50 at 72 h [22]: > 50 µM; Activity [23]: Non-Toxic; GI50 (U-937): 22.4 µM; half-life [24]: 1.08 h; GI50 (COLO 205): 37.7 µM
O=C1NCCC12CCN(c1c(Cl)cncc1-c1cc3ccccc3o1)CC2 | > 50 µM | 44.2 µM | Non-Toxic | 16.2 µM | Non-Toxic | 35.3 µM | 40.7 µM | 14.4 µM | Non-Toxic | 19.55 µM | 21.4 µM | Non-Toxic | 0.36 µM | > 50 µM | > 50 µM | Non-Toxic | 40.8 µM | 2.77 µM | 0.109 µM | 9.7 µM·h | Activity [10]: Non-Toxic; GI50 (PANC-1): > 50 µM; Activity [11]: Non-Toxic; Activity [12]: Non-Toxic; Vd [13]: 1.11 L/kg; Activity [14]: Non-Toxic; Activity [15]: Non-Toxic; Activity [16]: Non-Toxic; Tmax [17]: 2.75 h; Activity [18]: Non-Toxic; AUC at 24 h [19]: 14.6 µM·h; Ki [20]: 0.004 µM; half-life [21]: 2.24 h; GI50 (KG-1): 7.13 µM; GI50 at 72 h [22]: 48.1 µM; Activity [23]: Non-Toxic; GI50 (U-937): 1.36 µM; half-life [24]: 0.9 h; GI50 (COLO 205): > 50 µM
